Molecules are shown by their SMILES.

This test has as its system Mus musculus. Kind of test: Percent of mice (n=8) protected against seizures induced by a maximal electroshock (50mA,0.2s) after 30 mg/kg compound was injected intraperitoneally. It counts as functional. The following applies: route intraperitoneal. In outline:
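Mice, n = 8 per group, received 30mg/kg ip 3h before a maximal electroshock (50mA, 0.2s). The read-out was the percentage of animals protected against the induced seizures.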
In general terms: In the maximal electroshock model the usual endpoint is tonic extension of the hind limbs.
Consider `CC(=O)NC1Cc2ccc(S(=O)(=O)O)cc2C1.O` (centres undefined), for which the Protected mice amounted to 0%.

For the molecule `NS(=O)(=O)c1ccc2c(c1)CC(NC(=O)c1c(F)c(F)cc(F)c1F)C2` (centres undefined), the Protected mice is 13%.

In the case of `NS(=O)(=O)c1ccc2c(c1)CC(NC(=O)c1c(F)c(F)c(F)c(F)c1F)C2` (centres undefined), the Protected mice turned out to be 38%.

In turn, `CC(=O)NC1Cc2ccc(S(N)(=O)=O)cc2C1` (centres undefined) displayed a Protected mice of 38%.

Molecule `NC1Cc2ccc(S(=O)(=O)O)cc2C1` (centres undefined) showed a Protected mice of 0%.

In turn, `NS(=O)(=O)c1ccc2c(c1)CC(NC(=O)c1ccc(Cl)cc1)C2` (centres undefined) had a Protected mice of 31%.

In turn, `COc1ccc(Cl)cc1C(=O)NC1Cc2ccc(S(N)(=O)=O)cc2C1.O` (centres undefined) came in with a Protected mice of 38%.

As to `CC(=O)/N=c1/sc(S(N)(=O)=O)nn1C` [METHAZOLAMIDE], the Protected mice is reported as 100%.

`Cl.NC1Cc2ccc(S(N)(=O)=O)cc2C1` (centres undefined) displayed a Protected mice of 0%.

Source of the values: ChEMBL document CHEMBL1138647, “Carbonic anhydrase inhibitors. Design of anticonvulsant sulfonamides incorporating indane moieties” (Bioorg Med Chem Lett, 2004).
